Assay results published in ChEMBL document CHEMBL1255453, “Affinity of ceftaroline and other beta-lactams for penicillin-binding proteins from Staphylococcus aureus and Streptococcus pneumoniae” (Antimicrob Agents Chemother, 2010).
Converted amounts (≈) assume the structure as drawn.

What was measured:
[1] = biological target: T1, Penicillin-binding protein 1A (Streptococcus pneumoniae serotype 4 (strain ATCC BAA-334 / TIGR4), UniProt Q04707); assay: Binding affinity to against penicillin-susceptible Streptococcus pneumoniae 1076 PBP1A by competitive binding assay
T1 sequence (Q04707 whole entry): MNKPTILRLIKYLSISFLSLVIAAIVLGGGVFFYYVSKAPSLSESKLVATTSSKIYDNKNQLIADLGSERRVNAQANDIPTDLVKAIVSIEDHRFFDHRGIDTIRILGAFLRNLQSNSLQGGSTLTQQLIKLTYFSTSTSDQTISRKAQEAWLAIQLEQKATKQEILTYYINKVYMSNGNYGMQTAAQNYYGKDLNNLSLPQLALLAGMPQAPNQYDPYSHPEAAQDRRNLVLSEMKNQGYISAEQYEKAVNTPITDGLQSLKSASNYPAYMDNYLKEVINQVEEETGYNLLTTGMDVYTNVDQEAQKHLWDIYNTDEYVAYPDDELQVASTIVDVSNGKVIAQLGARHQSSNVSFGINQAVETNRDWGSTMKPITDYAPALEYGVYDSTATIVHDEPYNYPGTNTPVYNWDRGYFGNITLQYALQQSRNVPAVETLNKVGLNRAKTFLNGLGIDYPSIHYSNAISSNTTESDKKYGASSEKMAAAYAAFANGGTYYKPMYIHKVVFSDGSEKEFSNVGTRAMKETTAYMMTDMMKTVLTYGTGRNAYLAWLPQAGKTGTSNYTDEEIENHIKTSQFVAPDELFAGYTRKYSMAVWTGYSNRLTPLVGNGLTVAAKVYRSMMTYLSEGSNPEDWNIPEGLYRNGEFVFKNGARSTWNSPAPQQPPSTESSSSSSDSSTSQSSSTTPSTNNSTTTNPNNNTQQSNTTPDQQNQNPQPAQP
Method in brief: (§1)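 Whole pneumococcal cells grown to OD600 0.3 in Todd-Hewitt broth with 0.5% yeast extract, resuspended in 50 mM NaPO4 pH 7.0. Cells (10^8–5 × 10^8 CFU/ml) incubated with β-lactam 10 min at 37°C, then Bocillin FL 10 μg/ml, 15 min at 37°C. SDS-PAGE, 520 nm fluorescence; IC50 = 50% inhibition of Bocillin FL binding; 2 experiments.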

[2] = biological target: T2, Penicillin-binding protein 2x (Streptococcus pneumoniae serotype 4 (strain ATCC BAA-334 / TIGR4), UniProt P14677); assay: Binding affinity to against penicillin-susceptible Streptococcus pneumoniae 1076 PBP2X by competitive binding assay; method in brief: as §1
T2 sequence (P14677 whole entry): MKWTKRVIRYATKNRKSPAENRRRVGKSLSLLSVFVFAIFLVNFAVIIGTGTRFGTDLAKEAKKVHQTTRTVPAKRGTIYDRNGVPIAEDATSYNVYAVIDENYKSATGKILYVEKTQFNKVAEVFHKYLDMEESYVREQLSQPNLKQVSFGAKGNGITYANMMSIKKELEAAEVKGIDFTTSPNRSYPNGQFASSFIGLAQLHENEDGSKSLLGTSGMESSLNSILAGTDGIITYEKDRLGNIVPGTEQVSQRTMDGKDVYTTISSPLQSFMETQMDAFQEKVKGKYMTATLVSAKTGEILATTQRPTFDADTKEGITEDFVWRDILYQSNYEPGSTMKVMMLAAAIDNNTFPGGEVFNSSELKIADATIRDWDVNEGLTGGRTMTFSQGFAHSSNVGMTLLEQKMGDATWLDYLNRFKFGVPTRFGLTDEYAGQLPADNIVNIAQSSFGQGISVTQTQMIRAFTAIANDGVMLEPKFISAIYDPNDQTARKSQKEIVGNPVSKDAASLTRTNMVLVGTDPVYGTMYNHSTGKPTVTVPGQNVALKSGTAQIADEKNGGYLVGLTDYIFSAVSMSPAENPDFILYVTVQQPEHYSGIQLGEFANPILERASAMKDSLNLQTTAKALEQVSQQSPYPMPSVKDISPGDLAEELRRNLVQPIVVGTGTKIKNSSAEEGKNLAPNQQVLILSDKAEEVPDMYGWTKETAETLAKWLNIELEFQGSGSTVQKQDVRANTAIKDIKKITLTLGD

[3] = biological target: T3, Penicillin-binding protein 2B (Streptococcus pneumoniae serotype 4 (strain ATCC BAA-334 / TIGR4), UniProt P0A3M5); assay: Binding affinity to penicillin-resistant Streptococcus pneumoniae 2527 PBP2B by competitive binding assay
T3 sequence (P0A3M5 whole entry): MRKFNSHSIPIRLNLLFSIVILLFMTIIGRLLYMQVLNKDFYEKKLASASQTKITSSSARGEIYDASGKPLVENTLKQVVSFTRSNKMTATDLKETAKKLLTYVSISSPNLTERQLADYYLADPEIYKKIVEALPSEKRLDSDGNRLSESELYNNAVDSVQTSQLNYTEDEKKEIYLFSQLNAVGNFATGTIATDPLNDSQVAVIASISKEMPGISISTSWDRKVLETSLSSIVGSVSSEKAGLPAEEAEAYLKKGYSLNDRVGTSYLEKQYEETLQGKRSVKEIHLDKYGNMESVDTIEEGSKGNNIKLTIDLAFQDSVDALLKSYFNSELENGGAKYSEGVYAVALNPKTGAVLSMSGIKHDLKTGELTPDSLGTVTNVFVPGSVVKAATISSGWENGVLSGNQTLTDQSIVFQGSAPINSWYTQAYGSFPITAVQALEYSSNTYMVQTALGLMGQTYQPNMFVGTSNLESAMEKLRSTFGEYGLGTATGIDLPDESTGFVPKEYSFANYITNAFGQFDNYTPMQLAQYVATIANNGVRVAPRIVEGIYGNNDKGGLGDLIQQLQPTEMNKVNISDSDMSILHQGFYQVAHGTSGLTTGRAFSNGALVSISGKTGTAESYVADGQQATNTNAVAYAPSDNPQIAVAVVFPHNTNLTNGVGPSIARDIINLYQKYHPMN
Method in brief: (§2)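 Whole pneumococcal cells were grown to OD600 0.3 in Todd-Hewitt broth plus 0.5% yeast extract, then resuspended in 50 mM NaPO4, pH 7.0. Cells at 10^8 to 5 × 10^8 CFU/ml were exposed to β-lactam for 10 min at 37°C, alongside a reference without drug. They were then labeled with 10 μg/ml Bocillin FL for 15 min at 37°C. Proteins were resolved by SDS-PAGE and fluorescence read at 520 nm. IC50 was taken as 50% inhibition of Bocillin FL binding, from 2 experiments.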

[4] = biological target: T1, Penicillin-binding protein 1A; assay: Binding affinity to penicillin-resistant Streptococcus pneumoniae 3413 PBP1A by competitive binding assay; method in brief: as §2
[5] = Binding affinity to penicillin-resistant Streptococcus pneumoniae 2527 PBP1B by competitive binding assay; method in brief: as §2

SMILES | IC50 [1] | IC50 [2] | IC50 [3] | IC50 [4] | IC50 [5]
CO/N=C(\C(=O)N[C@@H]1C(=O)N2C(C(=O)O)=C(COC(C)=O)CS[C@H]12)c1csc(N)n1 [CEFOTAXIME] | 0.22 µM | 0.549 µM | 8.78 µM | 0.549 µM | 0.25 µg/mL (≈ 0.549 µM)
CO/N=C(\C(=O)N[C@@H]1C(=O)N2C(C(=O)O)=C(CSc3nc(=O)c(O)nn3C)CS[C@H]12)c1csc(N)n1 [CEFTRIAXONE] | 0.18 µM | 0.18 µM | 7.21 µM | 0.451 µM | 0.125 µg/mL (≈ 0.225 µM)
